ChEMBL document CHEMBL4513216, “Probing the Open Global Health Chemical Diversity Library for Multistage-Active Starting Points for Next-Generation Antimalarials” (ACS Infect Dis, 2020)

Assay: Toxicity liver stage against HepG2, at 10uM
Assay type: cell-based
Parameters: test concentration 10 uM, cell line HepG2-A16-CD81EGFP
Details: human, HepG2-A16-CD81EGFP cells; read-out: INHIBITION
Outline: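 Uninfected HepG2-A16-CD81EGFP cells, 3 × 10^3 per well, 1536-well, plated on prespotted compound at 10 μM final, parasite-free screening media added to match infected plates; puromycin 10 μM positive, DMSO 0.5% negative; run in parallel with 48 h PbLuc assay at 37 °C, 5% CO2; viability by CellTiter-Glo luminescence, normalized to controls.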

O=C(NC1CCCCC1)c1ccc(COCC(F)(F)F)o1
cytotoxicity at 10 µM: 14.1%

COc1ccc(-c2cn3c(n2)CO[C@@H](CNCc2nccn2C)C3)cc1
cytotoxicity at 10 µM: -0.765%

O=S1(=O)c2cccnc2OC(COc2ccccc2)CN1CC1CC1 (stereo not drawn)
cytotoxicity at 10 µM: -3.24%

O=C(O)CCC(=O)N1CCC(c2noc3cc(F)ccc23)CC1
cytotoxicity at 10 µM: -14.8%

CC(C)Oc1ccc(CC2=N[C@](C)(CO)CO2)cc1
cytotoxicity at 10 µM: 16.3%

CCCN1CCc2nc(SCc3c(C)cc(C)cc3C)[nH]c(=O)c2C1
cytotoxicity at 10 µM: -2.33%

COc1cccc(C(O)CN2CCN(c3cccc(C)c3)CC2)c1 (stereo not drawn)
cytotoxicity at 10 µM: -3.85%

O=C(CCc1ccccc1)N1C[C@H]2CCN[C@H]2C1
cytotoxicity at 10 µM: -4.22%

O=C1N(Cc2ccncc2)CCC12CCCNC2 (stereo not drawn)
cytotoxicity at 10 µM: 4.26%

O=C(COc1coc(CN2CCCCC2)cc1=O)c1ccccc1
cytotoxicity at 10 µM: 8.44%

O=C1COc2ccc(S(=O)(=O)N3CCOCC3)c3c2N1CCC3
cytotoxicity at 10 µM: 7.55%

O=C(NCc1ccco1)N1CCCCC1c1nc(C2CC2)no1 (stereo not drawn)
cytotoxicity at 10 µM: -7.86%

Cc1noc([C@@]23CCO[C@@H]2CCN(C(=O)C2CCOCC2)C3)n1
cytotoxicity at 10 µM: 1.68%

CC(=O)N1CC[C@H]2OCC[C@@]2(C(=O)NCc2ccco2)C1
cytotoxicity at 10 µM: 0.253%

COc1cccc(S(=O)(=O)N2CCn3cnc(COCC4CC4)c3C2)c1
cytotoxicity at 10 µM: -18.9%

Cc1csc(NC(=O)C(C)Oc2ccc3c(c2)OCO3)n1 (stereo not drawn)
cytotoxicity at 10 µM: 8.06%

COC(=O)c1ccnn1COc1ccc(Cl)cc1
cytotoxicity at 10 µM: -14.8%

CCn1cc(NC(=O)C2CCC(=O)N2Cc2ccc(C)o2)cn1 (stereo not drawn)
cytotoxicity at 10 µM: -2.92%

Cc1cn[nH]c1C1COCCN1C(=O)c1ccc2[nH]nnc2c1 (stereo not drawn)
cytotoxicity at 10 µM: 2.73%

CCNC(=O)[C@H]1CN(Cc2ccccc2)C[C@@H]1C(=O)c1ccccc1
cytotoxicity at 10 µM: 3.08%

c1cc(C2CN(C3CCCCC3)C2)n[nH]1
cytotoxicity at 10 µM: 4.18%

CNC(=O)CCc1cc(C2CCN(c3cnccn3)CC2)nc(C)n1
cytotoxicity at 10 µM: -4.65%

CSc1nnc(C2CCN(C(=O)N3CCCC3)CC2)n1C
cytotoxicity at 10 µM: 2.11%

CN1CCC(c2n[nH]cc2-c2ccnc(N)c2)C1 (stereo not drawn)
cytotoxicity at 10 µM: 3.79%

CNc1cccc(C2CCCN(Cc3ncc[nH]3)C2)n1 (stereo not drawn)
cytotoxicity at 10 µM: -18%

CC(=O)N1CCCC(c2ccccn2)C1 (stereo not drawn)
cytotoxicity at 10 µM: -23.7%

NC(=O)C1(c2cnccn2)CCCN1Cc1cccc(Cl)c1 (stereo not drawn)
cytotoxicity at 10 µM: -2.5%

COc1ccc(Br)cc1SCCC(N)=O
cytotoxicity at 10 µM: 7.72%

CCOc1cccnc1C(=O)N1CCCN(c2nc(C)cs2)CC1
cytotoxicity at 10 µM: 5.6%

O=C(Cc1cccc(F)c1F)NC1COc2ccccc2C1=O (stereo not drawn)
cytotoxicity at 10 µM: 10.4%

Cc1cc(CN(C)Cc2cnc3c(c2)c(C)nn3C)no1
cytotoxicity at 10 µM: 0.995%

CCC(c1ccc(F)cc1)S(=O)(=O)CCO (stereo not drawn)
cytotoxicity at 10 µM: -136%

COCCN(Cc1ccc(C)o1)C(=O)Nc1ncc(C)s1
cytotoxicity at 10 µM: 10%

CNC(=O)c1cccc(CN2CCC(N(C)Cc3nnc(C)o3)C2)c1 (stereo not drawn)
cytotoxicity at 10 µM: 8.75%

Cc1cnn(C2CCCN(C(=O)CN(C)c3cnccn3)C2)c1 (stereo not drawn)
cytotoxicity at 10 µM: -8.73%

Cc1cc(C(C)(O)CNC(=O)CCn2ccnc2C(C)C)c(C)o1 (stereo not drawn)
cytotoxicity at 10 µM: 4.27%

CC(CNC(=O)OC(C)(C)C)N(C)C(=O)COc1ccccc1C#N (stereo not drawn)
cytotoxicity at 10 µM: 1.39%

Cc1cccc(NCCNc2ccc(C#N)cn2)n1
cytotoxicity at 10 µM: 18%

CC(CNC(=O)N1CCS(=O)(=O)CC1)Cc1cccs1 (stereo not drawn)
cytotoxicity at 10 µM: -9.47%

Cc1ccc(-n2cc(C(=O)N3CCn4c(C)nnc4C3)nn2)cc1
cytotoxicity at 10 µM: -141%

Cc1ncsc1C(=O)N1CCN(Cc2cscn2)CC1
cytotoxicity at 10 µM: -2.65%

CCCc1ccc(S(=O)(=O)NC(=O)CCc2cscn2)cc1
cytotoxicity at 10 µM: 1.12%

CC(CC(=O)NCCS(N)(=O)=O)C1CCCCC1 (stereo not drawn)
cytotoxicity at 10 µM: -9.52%

O=S(=O)(NCCN1CCOCC1)c1cncc(Cl)c1
cytotoxicity at 10 µM: 2.77%

CNC(=O)N(Cc1c(F)cccc1F)C1CCCC1
cytotoxicity at 10 µM: 8.23%

COc1ccccc1-c1cc(NC(=O)COCC2CC2)[nH]n1
cytotoxicity at 10 µM: -116%

CC(Cn1cccn1)NCCS(=O)(=O)c1ccccc1 (stereo not drawn)
cytotoxicity at 10 µM: -3.63%

CC1CCN(c2ccnc3ccc(Br)cc23)CC1
cytotoxicity at 10 µM: 15.4%

CCN(CCC(=O)OC)C(=O)c1cc(F)cc2[nH]cnc12
cytotoxicity at 10 µM: -7.37%

CN1CCN(S(=O)(=O)c2cccnc2)c2cnccc21
cytotoxicity at 10 µM: -0.376%

CC(C)(C)Oc1ccc(NCC(=O)NCc2ccco2)cc1
cytotoxicity at 10 µM: 2.21%

COC(=O)CNC(=O)C12CCC(=O)N1c1cc(Cl)ccc1S2 (stereo not drawn)
cytotoxicity at 10 µM: -0.748%

O=C(c1ccno1)N1CCn2cc(CN3CCCCC3)nc2C1
cytotoxicity at 10 µM: -77.2%

C[C@@H]1C[C@@H]2CCN(Cc3ccncc3)C[C@H]2O1
cytotoxicity at 10 µM: -72.9%

C[C@H]1C[C@@H]2CCN(Cc3ccccn3)C[C@H]2O1
cytotoxicity at 10 µM: 5.66%

CS(=O)(=O)N1CCc2[nH]cnc2C12CCN(C(=O)c1ccc[nH]1)CC2
cytotoxicity at 10 µM: -1.42%

Cc1ccc2nc(C)cc(C(=O)NCc3csc(N(C)C)n3)c2c1
cytotoxicity at 10 µM: 1.21%

COC(C)(C)C(=O)N1Cc2cnc(C(C)(C)C)nc2C1
cytotoxicity at 10 µM: -121%

COc1cccc(OCCc2cncc(C(N)=O)c2)c1
cytotoxicity at 10 µM: -135%

CCC1CN(C(=O)c2cc(CN(C)CCc3ccccc3)on2)CCO1 (stereo not drawn)
cytotoxicity at 10 µM: -4.12%

COc1ccc(C(=O)N2CCC(c3nccn3C(C)C)CC2)cc1OC
cytotoxicity at 10 µM: 1.52%

COCCN(Cc1ccncc1)C(=O)CCSCc1ccc(F)cc1
cytotoxicity at 10 µM: 0.807%

Cc1oc(-c2cccc(F)c2F)nc1CN(C)CCC(C)(C)O
cytotoxicity at 10 µM: -4.47%

CCCn1ccnc1CN1C[C@@H](CN2CCCN(C)CC2)[C@@H](CO)C1
cytotoxicity at 10 µM: 2.81%

CN1CCC(NN2CCN(C)CC2)CC1
cytotoxicity at 10 µM: -2.76%

CCCN1CCCn2nc(CNC(=O)CC3CCS(=O)(=O)C3)cc2C1 (stereo not drawn)
cytotoxicity at 10 µM: -2.1%

O=C(c1cccc(Oc2ccccc2)c1)N1CCCC(O)(CO)CC1 (stereo not drawn)
cytotoxicity at 10 µM: -3.17%

O=C1NC[C@@]2(C(=O)O)CN(Cc3cccc(CN4CCOCC4)c3)C[C@@H]12
cytotoxicity at 10 µM: -7.98%

CC(=O)NCCC1CCCCN1S(=O)(=O)c1cccc(Cl)c1 (stereo not drawn)
cytotoxicity at 10 µM: -125%

Cc1nn(C)c(C)c1NC(=O)c1cccc(CN2C[C@H]3CC[C@@H](C2)N3)c1
cytotoxicity at 10 µM: -0.277%

Cc1nc(NC(=O)N2CCCC(C(F)(F)F)C2)nn1C (stereo not drawn)
cytotoxicity at 10 µM: 9.56%

Cc1ccsc1CCNC(=O)C1(Oc2cccnc2C)CCNCC1
cytotoxicity at 10 µM: -2.37%

COc1ccc(CCN2CCCC(CN(C)Cc3[nH]cnc3C)C2)cc1 (stereo not drawn)
cytotoxicity at 10 µM: -11.7%

Cc1nc(N(C)C)ncc1C(=O)N(Cc1ccncc1)CC1CCCO1 (stereo not drawn)
cytotoxicity at 10 µM: -1.59%

CCCc1nnc(NCCCn2nc(C)c(Cl)c2C)o1
cytotoxicity at 10 µM: -0.351%

Cc1cccnc1CC(C)N(C)Cc1cccs1 (stereo not drawn)
cytotoxicity at 10 µM: -12.4%

O=C(NCc1ccc(C(=O)N2CCCC2)cc1)c1cn2c(n1)CNCC2
cytotoxicity at 10 µM: -10.2%

CC(=O)NCCc1cn(-c2cc(F)ccc2C)cn1
cytotoxicity at 10 µM: -1.47%

COCc1nc2ncc3c(=O)n(-c4cccc(OC)c4)ccc3n2n1
cytotoxicity at 10 µM: 8.99%

O=C(CCc1nc(Cl)n[nH]1)N[C@H]1CC[C@H]1NC1Cc2ccccc2C1
cytotoxicity at 10 µM: -1.74%

Cc1ccc(C(=O)O)c(N2CC(C)(C)[C@@](C)(O)C2)n1
cytotoxicity at 10 µM: 4.5%

CC(C)c1ncc(S(C)(=O)=O)c(C2CCCNC2)n1 (stereo not drawn)
cytotoxicity at 10 µM: -1.34%

COC(=O)CCC(=O)N1CCc2[nH]nc(-c3ccc(F)c(F)c3)c2C1
cytotoxicity at 10 µM: 0.604%

CC(c1ccccc1Cl)N(C)Cc1nc2c(cnn2C)c(=O)[nH]1 (stereo not drawn)
cytotoxicity at 10 µM: -5.19%

Cc1ccc(NC(=O)C2CSCN2C(=O)c2ccncc2)c(C)c1 (stereo not drawn)
cytotoxicity at 10 µM: -10.4%

c1cncc(-c2noc(CN3CCOC(Cn4cccn4)C3)n2)c1 (stereo not drawn)
cytotoxicity at 10 µM: -11.4%

Cc1cccc(NS(=O)(=O)c2cc(C(=O)O)oc2C)c1Cl
cytotoxicity at 10 µM: -14.6%

COc1cc(CNC2CCc3nc(C(C)C)nn3C2)cc2c1OCO2 (stereo not drawn)
cytotoxicity at 10 µM: -5.82%

Cc1nc(C)c(CC(=O)Nc2ncc(C)s2)c(=O)[nH]1
cytotoxicity at 10 µM: -5.49%

CC(C)c1ncc2c(n1)CN(Cc1cccc(C#N)c1)CC2
cytotoxicity at 10 µM: -9.03%

Cn1cc(C2CCCN2Cc2csc(-c3ccsc3)n2)cn1 (stereo not drawn)
cytotoxicity at 10 µM: -8.21%

COc1ccc(CCN2CCCC2Cn2nc(C)nc2C)cc1 (stereo not drawn)
cytotoxicity at 10 µM: -7.16%

Cc1nnc(NC(=O)CN2CCCC(Cn3cncn3)C2)s1 (stereo not drawn)
cytotoxicity at 10 µM: 1.71%

Cc1cnn(CC2CN(CC(=O)N3CCc4ccccc43)CCO2)c1 (stereo not drawn)
cytotoxicity at 10 µM: -0.77%

Cc1nc(C(=O)N2CCCC2c2c(C)nn(C)c2C)ccc1C#N (stereo not drawn)
cytotoxicity at 10 µM: -6.16%

O=C(CCc1ccccc1F)NS(=O)(=O)c1ccc2c(c1)OCCCO2
cytotoxicity at 10 µM: -3.2%

Cc1cc(C)n(C2CN(CC(=O)N3CCOCC3)C2)n1
cytotoxicity at 10 µM: -3.2%

CN(Cc1nnc2n1CCC2)C(=O)NCCc1ccc2c(c1)OCO2
cytotoxicity at 10 µM: -4.77%

O=C(NCCN1CCCCC1)c1ccoc1
cytotoxicity at 10 µM: -11.3%

Cc1cc(N2CCC(CC(N)=O)CC2)nc(-c2ccncc2)n1
cytotoxicity at 10 µM: -7.22%

CCN(Cc1ccc2c(c1)OCCO2)C(=O)NCc1nc(C)cs1
cytotoxicity at 10 µM: 1.47%

Cc1nnc(N2CCC(CNC(=O)OC(C)(C)C)CC2)c(C#N)c1C
cytotoxicity at 10 µM: 2.6%

O=C1CC2(CCNCC2)C(=O)N1Cc1ccc(F)cc1
cytotoxicity at 10 µM: 6.68%

CN(C)CCCNCCC(c1ccccc1)C1CCOC(C)(C)C1 (stereo not drawn)
cytotoxicity at 10 µM: -7.91%

COCCC(=O)N1CC2(CCN(Cc3cccc(Cl)c3)CC2)C1
cytotoxicity at 10 µM: 5.63%

COCCN1CCC2(CC1)CC(NC(=O)C1CC1)c1ccccc1O2 (stereo not drawn)
cytotoxicity at 10 µM: 1.67%

O=C(NC1CC1)N1CCc2ncc(CN3CCOCC3)n2CC1
cytotoxicity at 10 µM: -76.5%

Cn1cnc2c1C(COCc1ccccc1)N(Cc1ccncc1)CC2 (stereo not drawn)
cytotoxicity at 10 µM: -1.99%

O=C(NCc1ccco1)[C@H]1COC[C@H]2CN(Cc3ccccn3)C[C@H]21
cytotoxicity at 10 µM: -72.4%

Cc1cnnn1Cc1ncn2c1CN(Cc1cccs1)CCC2
cytotoxicity at 10 µM: 3.58%

CC(C)OCc1ncn2c1CN(Cc1cccs1)CCC2
cytotoxicity at 10 µM: 8.44%

CC(NCc1ccncc1)c1ccc(N2CCN(C)CC2)c(F)c1 (stereo not drawn)
cytotoxicity at 10 µM: 27.8%

Cc1ccc(N2CC3(CCN(Cc4nccn4C)C3)CC2=O)s1 (stereo not drawn)
cytotoxicity at 10 µM: -81.9%
